Measured values of several laboratories.
Lines come from different studies, so protocols differ.
Species: human
Matrix: plasma

Cc1ncc2n1-c1ccc(Cl)cc1C(c1ccccc1F)=NC2
Cmax (oral; 2 mg; single dose): 9.74 ng/mL

CN(C)CCc1c[nH]c2ccccc12
Cmax (intravenous; 9 mg; healthy volunteers, infusion): 20.8 ng/mL

N=C(N)NCCC[C@@H](NC(=O)[C@@H](N)Cc1ccccc1)C(=O)N[C@@H](Cc1ccccc1)C(=O)N[C@@H](CCCCN)C(N)=O
Cmax (subcutaneous; 15 mg; multiple doses, once daily, patients): 726 ng/mL

C=C(C)[C@@H]1CC[C@]2(NCCN3CCS(=O)(=O)CC3)CC[C@]3(C)[C@H](CC[C@@H]4[C@@]5(C)CC=C(C6=CC[C@@](COc7ncccc7C#N)(C(=O)O)CC6)C(C)(C)[C@@H]5CC[C@]43C)[C@@H]12
Cmax (oral; 100 mg; single dose, fasted, tablet): 228 ng/mL

CC[C@H](C)[C@H](NC(=O)[C@H](CC(C)C)NC(=O)[C@H](Cc1c[nH]c2ccccc12)NC(=O)[C@H](CCC(N)=O)NC(=O)[C@@H](NC(=O)[C@H](Cc1ccccc1)NC(=O)[C@H](C)NC(=O)[C@H](CCCCNC(=O)COCCOCCNC(=O)COCCOCCNC(=O)CC[C@H](NC(=O)CCCCCCCCCCCCCCCCCCC(=O)O)C(=O)O)NC(=O)[C@H](CCC(N)=O)NC(=O)[C@H](C)NC(=O)[C@@H](NC(=O)[C@H](CCCCN)NC(=O)[C@H](CC(=O)O)NC(=O)[C@H](CC(C)C)NC(=O)C(C)(C)NC(=O)[C@@H](NC(=O)[C@H](CO)NC(=O)[C@H](Cc1ccc(O)cc1)NC(=O)[C@H](CC(=O)O)NC(=O)[C@H](CO)NC(=O)[C@@H](NC(=O)[C@H](Cc1ccccc1)NC(=O)[C@@H](NC(=O)CNC(=O)[C@H](CCC(=O)O)NC(=O)C(C)(C)NC(=O)[C@@H](N)Cc1ccc(O)cc1)[C@@H](C)O)[C@@H](C)O)[C@@H](C)CC)[C@@H](C)CC)C(C)C)C(=O)N[C@@H](C)C(=O)NCC(=O)NCC(=O)N1CCC[C@H]1C(=O)N[C@@H](CO)C(=O)N[C@@H](CO)C(=O)NCC(=O)N[C@@H](C)C(=O)N1CCC[C@H]1C(=O)N1CCC[C@H]1C(=O)N1CCC[C@H]1C(=O)N[C@@H](CO)C(N)=O
Cmax (subcutaneous; 4.5 mg; multiple doses, healthy volunteers): 884 ng/mL

c1cc([C@H]2CC[C@]3(CC2)OO[C@]2(O3)C3CC4CC(C3)CC2C4)ccc1OCCN1CCOCC1
Cmax (oral; 400 mg; patients): 732 ng/mL

CC(=C/C=C/C(C)=C/C(=O)O)/C=C1\CCCc2ccccc21
Cmax (oral; 20 mg; single dose, fasted, healthy volunteers): ~70 ng/mL

COc1ccc(C[C@@H]2NC(=O)[C@H]([C@@H](C)O)NC(=O)[C@@H]3[C@@H]4CCN3C(=O)[C@@H]3Cc5cn(c6ccc(F)cc56)CCCCCCN(Cc5ccc(cc5)CCNC(=O)[C@]5(C)CCCN5C2=O)C(=O)CCC(=O)N[C@@H](C)C(=O)N[C@H](CNC(=O)CCCCC[N+](C)(C)C)C(=O)N[C@@H](Cc2cccc(c2)CNC(=O)CO4)C(=O)N3)cc1
Cmax (oral; 200 mg; single dose): 7.84 nM
